Results: the EternaBench riboswitch data

Test system: MS2 coat protein
Experiment: apparent Kd, MS2 coat protein; higher = weaker binding; RNA-MaP array
In short: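 With or without input ligand, designed RNAs transcribed on an Illumina sequencing chip from sequenced DNA templates were incubated at room temperature with fluorescently labeled MS2 coat protein at 1.5 nM to 3 μM. The buffer was Tris-HCl pH 7.5 with KCl, MgCl2, BSA, DTT, tRNA and Tween20, and incubation ran 0.8–1.5 h at the lowest and 10–20 min at the highest concentrations. Apparent Kd is reported as the median of fits to binding curves from individual clusters. Designs measured on fewer than 10 clusters are not included.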

[1] = designed as: OFF switch for flavin mononucleotide, no ligand
[2] = ligand present: flavin mononucleotide, designed as: OFF switch for flavin mononucleotide
[3] = designed as: ON switch for flavin mononucleotide, no ligand
[4] = ligand present: flavin mononucleotide, designed as: ON switch for flavin mononucleotide
[5] = designed as: OFF switch for tryptophan, no ligand
[6] = ligand present: tryptophan, designed as: OFF switch for tryptophan

For “GAACAACAUGAGGAUCACCCAUGUCAGGAUACCAGUCGAAAGUCAGACCCUUGGCAGCCUAUCACUCAGCAAAUAGAUAGUACAA”, the “apparent Kd” value (designed as: ON switch for theophylline, no ligand) was 15.2 nM and the “apparent Kd” value (ligand present: theophylline, designed as: ON switch for theophylline) was 13.7 nM.

For “GAUGAGUUUAAGGAUAUGGUGCGUUGCUUCUUACCAGAAGGUAAAACAUGAGGAUCACCCAUGUGACGGGUGCC”, the “apparent Kd” value [1] was 177 nM and the “apparent Kd” value [2] was 103 nM.

With “UGUUUGCAAAGAGGAUAUUGGCCAACUGCUGGACAAGAAGGCUUUUAACAAGAUCCUUACAUGAGGAUCACCCAUGUUAGCGUA” the “apparent Kd” value [1] was 69.2 nM and the “apparent Kd” value [2] was 115 nM.

With “UCCCAGUAACAUGAGGAUCACCCAUGUUGGAGUGUGCCUGCUCAGGAUAUUCGCGGCAUAAAAGUGAAGAAGGGAGCUCAAACG” the “apparent Kd” value [1] was 13.1 nM and the “apparent Kd” value [2] was 11.3 nM.

“AUCGAUAAGAAGAAGGUGUGACAUGAGGAUCACCCAUGUUAUUGAACAGCACAUGAUCACAGAUACAAGGAUAUUCUACGUAUG” was tested, and the “apparent Kd” value [1] was 24.4 nM and the “apparent Kd” value [2] was 23.7 nM.

With “UAUUUGGGCAAGAAGGCAGGUUACAGCCAGCAUUAUCCACAUGAGGAUCACCCAUGUUCGGCGACUGAGGAUAUUGCCAAACCU” the “apparent Kd” value [1] was 38.5 nM and the “apparent Kd” value [2] was 37.5 nM.

For “AAAUUAACGAAGAAGGCCUGACGACAUGACUACAUGAGGAUCACCCAUGUUGCAGCACAAUAUAAGGAGGAUAUUCGACAAGCU”, the “apparent Kd” value [3] was 10.2 nM and the “apparent Kd” value [4] was 6.86 nM.

“UGCCCACAGGAGAAGGUGGCUCAACCAGAGCGCCAAGGAUAUCCGGAGUUACUCCUCACUACAUGAGGAUCACCCAUGUUUCAU” was tested, and the “apparent Kd” value [1] was 71.5 nM and the “apparent Kd” value [2] was 54.6 nM.

For “UUGCAACAAACAGGAUAUACGCGGACUUCACGGGUAGAAGGGUUCGACCAGGAGAUAUCCCACAUGAGGAUCACCCAUGUCGUC”, the “apparent Kd” value [1] was 163 nM and the “apparent Kd” value [2] was 130 nM.

With “GCACACAUGAGUUAGGAUAUAUGUUGUGAGACAUGAGGAUCACCCAUGUGUGCAUUGCUUAUAAUAUAGAAGGAACCCAGGUCGGC” the “apparent Kd” value [3] was 25.5 nM and the “apparent Kd” value [4] was 17.1 nM.

“CACAUGAGGAUCACCCAUGUGUGGUGGGUGGUGCAACAUUGUAAGGAUAUAAUGGACGUCGGCCCUUAGAAGGUACAUUGUACG” was tested, and the “apparent Kd” value [1] was 139 nM and the “apparent Kd” value [2] was 110 nM.

“UCUCGUGUGAAGGAUAUAGAUAUUUAACAAAAGCUAGAAGGUCAAACAUGAGGAUCACCCAUGUUUACAUAGGA” was tested, and the “apparent Kd” value [1] was 8.77 nM and the “apparent Kd” value [2] was 10.9 nM.

“CCACCAACAGGAUAUACGCUGAGGUUUUCUAACGGUCAUGUACAUGAGGAUCACCCAUGUAGAAGGGUUGUAGG” was tested, and the “apparent Kd” value [1] was 37 nM and the “apparent Kd” value [2] was 55.6 nM.

For “AAUUGAAACAGAGGUAUAUACGGACAUUACCGAGGACCGGUACGGCCGCCACUCGACCUAAAACAUGAGGAUCACCCAUGUAGCA”, the “apparent Kd” value [5] was 13.1 nM and the “apparent Kd” value [6] was 13.6 nM.

In the case of “AGUCACAUGAGGAUCACCCAUGUGCCAGAACGAGGACCGGUACGGCCGCCACUCGAGGCGUCCGUCGACAAUAAUGUGAACUGCA”, the “apparent Kd” value (designed as: ON switch for tryptophan, no ligand) is reported as 10.7 nM and the “apparent Kd” value (ligand present: tryptophan, designed as: ON switch for tryptophan) is reported as 12.1 nM.

With “GCGUGUUAUAGUCAUCGUGAGCGUCCAUCCCGAGGACCGGUACGGCCGCCACUCGCCACAGGACAUGAGGAUCACCCAUGUUAUG” the “apparent Kd” value [5] was 15 nM and the “apparent Kd” value [6] was 17 nM.

With “UAGCGUUCCUCAGGAUAUCCUUAAGUGGACAUGAGGAUCACCCAUGUGUGAUUCUGGGUGUUAUGGGAGAAGGGAGGGUGAUGA” the “apparent Kd” value [1] was 300 nM and the “apparent Kd” value [2] was 47.5 nM.

“CGAGGACAUGAGGAUCACCCAUGUGACCGUGCCAAAGGAUAUCACAGGAAAUAAUACAGUUGAGAAGGUUGAUCGG” was tested, and the “apparent Kd” value [3] was 47.1 nM and the “apparent Kd” value [4] was 17.6 nM.

For “UCCGGUGACCUAGGAUAUCGUUCAACUAACAUGAGGAUCACCCAUGUGGUCUGUUUUAUGCCUGUCGAGAAGGAGGUGGAUAAG”, the “apparent Kd” value [1] was 64.2 nM and the “apparent Kd” value [2] was 55.6 nM.

In the case of “AAUUGUCGAGCAGGAUAUAGCUGACAGGAUAUUCAACUAACGACAUGAGGAUCACCCAUGUGUGGCUAGAAGGGCUUCAAGGCA”, the “apparent Kd” value [3] is reported as 15.2 nM and the “apparent Kd” value [4] is reported as 11.5 nM.

In the case of “CCGGCGGAAGGAUAUUGCGAUGACCACAUGAGGAUCACCCAUGUCAACUUGAUCCGGGUACAAGAAGGUCCAGCGA”, the “apparent Kd” value [1] is reported as 19.3 nM and the “apparent Kd” value [2] is reported as 15.9 nM.

“CUACAUGAGGAUCACCCAUGUGCCUCUGGUCAGGGUCACUACGAGGAUAUAAUAGUUUAGACGAGUUAGAAGGCGUAUGAGUUA” was tested, and the “apparent Kd” value [1] was 111 nM and the “apparent Kd” value [2] was 77.4 nM.

For “CUGUACCGAAUAGGAUAUGAAAAGAAGGUAAAUUCAGAAGGAUUCAAUUAAUUUACAUGAGGAUCACCCAUGUCUAAGCAAACA”, the “apparent Kd” value [3] was 12.2 nM and the “apparent Kd” value [4] was 8.39 nM.

For “AGCUAUUCGGGUAAGGAUAUCGAUGUUGUUACAUGAGGAUCACCCAUGUUGCUCGACAUCAGUGACGAGAAGGUACAGCGUGGUAU”, the “apparent Kd” value [3] was 8.89 nM and the “apparent Kd” value [4] was 8.79 nM.

“AGCAAGACCGAGUCCAAUAACAUGAGGAUCACCCAUGUGUUCGAGGAUAUUAGGACUGAUGGGACUAAGAAGGCGAUCCCUUGU” was tested, and the “apparent Kd” value [3] was 46.5 nM and the “apparent Kd” value [4] was 37.2 nM.

With “UCAUCGAGAGAGGAUAUCGUAGCAAUUCACCAGCGAGAAGGCUCGACAUGAGGAUCACCCAUGUGGCUCCGCUU” the “apparent Kd” value [1] was 24.2 nM and the “apparent Kd” value [2] was 73.6 nM.

“CCGGCAACGUAAGGAUAUGAUUCGCGUCUUGACAUGAGGAUCACCCAUGUAACUGUCGAAAUGGCUCAGAAGGUACCAGUGCCC” was tested, and the “apparent Kd” value [3] was 26.6 nM and the “apparent Kd” value [4] was 17.9 nM.

“GUGCCACAUGAGGAUCACCCAUGUUUGGCAAGCAAAGGAUAUGGAAUGAUGGCUCGCAGCCCAGAAGGUUGUUGUG” was tested, and the “apparent Kd” value [3] was 4.52 nM and the “apparent Kd” value [4] was 4.76 nM.

For “ACAUGAGGAUCACCCAUGUUAUAGGGCAGGGAACGGAGCAUCUAGGAUAUUGUACACCGGCUACACAAGAAGGAGACCGAAGCU”, the “apparent Kd” value [1] was 15.7 nM and the “apparent Kd” value [2] was 12.3 nM.

With “CUUUGACGUGAGAAGGUGCAGGGAAUACACAAGCAAGGAUAUCAUGCACAUGAGGAUCACCCAUGUCCUGUAACGUUUGGUGAC” the “apparent Kd” value [1] was 437 nM and the “apparent Kd” value [2] was 302 nM.

With “GUCAUUCAAGUGAGGAUAUCUGCGAUGCCGAAAGGAGAGAAGGCACAUGAGGAUCACCCAUGUGGUGUUUAUAU” the “apparent Kd” value [1] was 34.5 nM and the “apparent Kd” value [2] was 57.4 nM.

In the case of “ACAUAGUAAGGAUAUCUCCUGUUCGAGAAAGAGAGGCAUAAAGAGAAGGUACAUGAGGAUCACCCAUGUGACGA”, the “apparent Kd” value [1] is reported as 7.51 nM and the “apparent Kd” value [2] is reported as 7.26 nM.

In the case of “CUUCCACGAGGAUAUCCGUUAACGGACAUGAGGAUCACCCAUGUUAUCCUCACGUCAGCAGGAGAAGGCGUCUCAU”, the “apparent Kd” value [1] is reported as 22.5 nM and the “apparent Kd” value [2] is reported as 33 nM.

With “UCCUAUUCAGGAUAUGCGACACGAAACAUGAGGAUCACCCAUGUCUGGGCACCUCAAAGCGCAGAAGGGAACAACG” the “apparent Kd” value [1] was 665 nM and the “apparent Kd” value [2] was 321 nM.

“AUAUUUUUGUAAUGACAUGAGGAUCACCCAUGUAUCAAUGUAAGAAGGAGGAAAUAAACACGAUCCUAGGAUAUUAGGUGAUUA” was tested, and the “apparent Kd” value [3] was 44.5 nM and the “apparent Kd” value [4] was 35.3 nM.

“GUUUUCAACUUGUAGGAUAUUUCUCACGAGACAUGAGGAUCACCCAUGUAGUGAACCAGGGAUCGAAAGAAGGACAUCAUGACGGU” was tested, and the “apparent Kd” value [3] was 75.2 nM and the “apparent Kd” value [4] was 49.9 nM.

In the case of “AAGUACUUUGAGAAGGACCUCUCGAACAUGAGGAUCACCCAUGUCACGGAGUACCCGAUCGGCUGGUAGGAUAUCAUGGUACCG”, the “apparent Kd” value [3] is reported as 9.89 nM and the “apparent Kd” value [4] is reported as 8.15 nM.

In the case of “GCUAGACAUGAGGAUCACCCAUGUGAGGAUAUUAGCCAAUCGAGUAAUCCGCUAUAGUUAAGAAGGCACGUGAU”, the “apparent Kd” value [1] is reported as 16.7 nM and the “apparent Kd” value [2] is reported as 16 nM.

“AGUUUUCCUGAGAAGGUGGAGGUCUUUCAUUGCCAAGGAUAUCAGACAACAAUGUAGCCCAAACAUGAGGAUCACCCAUGUCUC” was tested, and the “apparent Kd” value [3] was 70.7 nM and the “apparent Kd” value [4] was 42.1 nM.

With “CAUCAUGGGCUUGGACAAAUUGUGCUUGAUACCAGAAAUCACCGGUUCCCUUGGCAGCAACCCACAUGAGGAUCACCCAUGUGGA” the “apparent Kd” value (designed as: OFF switch for theophylline, no ligand) was 20.6 nM and the “apparent Kd” value (ligand present: theophylline, designed as: OFF switch for theophylline) was 31.2 nM.

In the case of “GAGCCACAUGAGGAUCACCCAUGUCAGGAUAUCGCAAGCGGGAAUAAGCCAACGUCUACGAGAAGGGACUAAUG”, the “apparent Kd” value [1] is reported as 9.79 nM and the “apparent Kd” value [2] is reported as 10.3 nM.
